The record followed here is ChEMBL document CHEMBL1154837, “Identification of antibacterial and antifungal pharmacophore sites for potent bacteria and fungi inhibition: indolenyl sulfonamide derivatives” (Eur J Med Chem, 2010).

Converted amounts (≈) assume the structure as drawn.

In test [1] the test system is Escherichia coli. In words: Antimicrobial activity against Escherichia coli at 1 mg/ml by agar-well diffusion method. The format is functional. To be noted: read-out: IZ. In outline:
(§1)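 Agar-well diffusion on nutrient agar. The surface was swabbed with 2–8 h old inocula of about 10^4–10^6 CFU/mL. Wells were 6 mm across and at least 24 mm apart. Each well received sample at 1 mg/mL in DMSO. DMSO served as negative control and imipenem as positive control. Plates were incubated at 37 °C for 24 h, and the diameter of the complete-inhibition zone was measured in mm.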

The test system of test [2] is Shigella flexneri. In words: Antimicrobial activity against Shigella flexneri at 1 mg/ml by agar-well diffusion method. Format: functional. To be noted: read-out: IZ. The procedure, abridged:
as §1
For orientation: A growth-free zone around the sample is the usual read-out of agar diffusion tests.

Another test concerns Pseudomonas aeruginosa. In words: Antimicrobial activity against Pseudomonas aeruginosa at 1 mg/ml by agar-well diffusion method. The format is functional. To be noted: read-out: IZ. In outline:
as §1

Test [3] has as its system Salmonella enterica. In words: Antimicrobial activity against Salmonella typhi at 1 mg/ml by agar-well diffusion method. The format is functional, Salmonella enterica subsp. enterica serovar Typhi. The conditions noted are these: read-out: IZ. The procedure, abridged:
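Agar-well diffusion on nutrient agar. Plates were swabbed with 2–8 h old inoculum at about 10^4–10^6 CFU/mL, and 6 mm wells were cut at least 24 mm apart. Test sample 1 mg/mL in DMSO. DMSO served as negative control and imipenem as positive control. Plates were incubated at 37 °C for 24 h, and the diameter of complete-inhibition zones was measured (mm).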

In the next test the test system is Staphylococcus aureus. Nature of the test: Antimicrobial activity against Staphylococcus aureus at 1 mg/ml by agar-well diffusion method. Format: functional. To be noted: read-out: IZ. In outline:
as §1

Test [4] concerns Bacillus subtilis. Nature of the test: Antimicrobial activity against Bacillus subtilis at 1 mg/ml by agar-well diffusion method. Format: functional. To be noted: read-out: IZ. The procedure, abridged:
as §1

For test [5], the system named is Candida albicans. Nature of the test: Antimicrobial activity against Candida albicans at 200 ug/ml after 7 days. To be noted: 168 h. The format is functional. The procedure, abridged:
(§2)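 Sabouraud dextrose agar was seeded with fungal spore suspension at 10^5 cfu/mL and poured into Petri plates. Discs soaked with compound at 200 µg/mL in DMSO were placed on the agar surface. Plates were incubated at 32 °C for seven days. Results were recorded as % inhibition, with miconazole and amphotericin B as reference drugs.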

The next test relates to Aspergillus flavus. Nature of the test: Antimicrobial activity against Aspergillus flavus at 200 ug/ml after 7 days. The conditions noted are these: 168 h. The format is functional. In outline:
as §2

For test [6], the system named is Fusarium solani. Nature of the test: Antimicrobial activity against Fusarium solani at 200 ug/ml after 7 days. Format: functional. The conditions noted are these: 168 h. In outline: as §2
Test [7] has as its system Nakaseomyces glabratus. In words: Antimicrobial activity against Candida glabrata at 200 ug/ml after 7 days. The format is functional. The conditions noted are these: 168 h. The procedure, abridged:
as §2

The subject of test [8] is Shigella flexneri. In words: Antimicrobial activity against Shigella flexneri after 24 hrs by disk diffusion assay. The format is functional. In outline:
(§3)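 MIC by disc diffusion, using discs prepared with 10, 25, 50 and 100 µg/mL of compound.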

Test [9] relates to Salmonella enterica. In words: Antimicrobial activity against Salmonella typhi after 24 hrs by disk diffusion assay. Format: functional, Salmonella enterica subsp. enterica serovar Typhi.
Test [10] deals with Bacillus subtilis. Nature of the test: Antimicrobial activity against Bacillus subtilis after 24 hrs by disk diffusion assay. The format is functional. The procedure, abridged:
as §3

The subject of the next test is Trichophyton longifusum. Nature of the test: Antimicrobial activity against Trichophyton longifusum after 7 days. The format is functional.
Test [11] deals with Candida albicans. In words: Antimicrobial activity against Candida albicans after 7 days. The format is functional.
A further test deals with Microsporum canis. Nature of the test: Antimicrobial activity against Microsporum canis after 7 days. Format: functional.
In test [12] the test system is Fusarium solani. Nature of the test: Antimicrobial activity against Fusarium solani after 7 days. Format: functional.
The subject of test [13] is Nakaseomyces glabratus. Nature of the test: Antimicrobial activity against Candida glabrata after 7 days. The format is functional.
For test [14], the system named is Escherichia coli. In words: Antimicrobial activity against Escherichia coli after 24 hrs by disk diffusion assay. The format is functional. The procedure, abridged: as §3

A word on the MIC: it is the smallest concentration in the dilution series that meets the test's criterion for growth inhibition. Lower therefore signals inhibition by little substance. On to `N=C(N)NS(=O)(=O)c1ccc(/N=C/c2c[nH]c3ccccc23)cc1`, for which the zone of inhibition at 1000 µg/mL in the test with Escherichia coli [1] came out at 23 mm; with Shigella flexneri [2], 22 mm; in the test on Pseudomonas aeruginosa, 18 mm; with Salmonella enterica [3] it was 23 mm; in the test with Staphylococcus aureus, 22 mm; in the test with Bacillus subtilis [4], 23 mm. The growth inhibition at 200 µg/mL with Candida albicans [5] was 35%; with Aspergillus flavus, 30%; with Fusarium solani [6], 35%; in the test with Nakaseomyces glabratus [7] it was 55%. Besides, the values for the MIC against Shigella flexneri [8], with Salmonella enterica [9] and in the test on Bacillus subtilis [10] were 146 µM (≈ 50 µg/mL), 293 µM (≈ 100 µg/mL) and 146 µM (≈ 50 µg/mL), respectively.

As to `Clc1ccc(COC(Cn2ccnc2)c2ccc(Cl)cc2Cl)c(Cl)c1` (stereo not given) [MICONAZOLE], the MIC was 168 µM (≈ 70 µg/mL) against Trichophyton longifusum; 266 µM (≈ 111 µg/mL) with Candida albicans [11]; 236 µM (≈ 98.4 µg/mL) against Microsporum canis; 176 µM (≈ 73.3 µg/mL) against Fusarium solani [12]; 266 µM (≈ 111 µg/mL) with Nakaseomyces glabratus [13].

In the case of `O=S(=O)(Nc1ncccn1)c1ccc(/N=C/c2c[nH]c3ccccc23)cc1`, the zone of inhibition at 1000 µg/mL in the test on Escherichia coli [1] stood at 19 mm; in the test on Shigella flexneri [2], 18 mm; in the test on Pseudomonas aeruginosa, 20 mm; in the test with Salmonella enterica [3], 17 mm; with Staphylococcus aureus it was 19 mm; in the test with Bacillus subtilis [4], 19 mm. The growth inhibition at 200 µg/mL in the test on Candida albicans [5] was 35%; with Aspergillus flavus, 25%; in the test with Fusarium solani [6], 70%; in the test with Nakaseomyces glabratus [7], 20%.

`Cc1cc(C)nc(NS(=O)(=O)c2ccc(/N=C/c3c[nH]c4ccccc34)cc2)n1`: the zone of inhibition at 1000 µg/mL in the test with Escherichia coli [1] was found to be 24 mm; in the test with Shigella flexneri [2] it was 19 mm; in the test on Pseudomonas aeruginosa it was 20 mm; in the test with Salmonella enterica [3], 22 mm; in the test with Staphylococcus aureus, 23 mm; in the test on Bacillus subtilis [4], 18 mm. Further, the growth inhibition at 200 µg/mL with Candida albicans [5] is 60%; in the test on Aspergillus flavus, 55%; with Fusarium solani [6], 75%; in the test on Nakaseomyces glabratus [7], 28%. For the same molecule, the values for the MIC with Escherichia coli [14] and in the test with Salmonella enterica [9] were 123 µM (≈ 50 µg/mL) and 247 µM (≈ 100 µg/mL), respectively.

`Cc1noc(NS(=O)(=O)c2ccc(/N=C/c3c[nH]c4ccccc34)cc2)c1C`: the zone of inhibition at 1000 µg/mL amounted to 23 mm in the test with Escherichia coli [1]; 19 mm in the test on Shigella flexneri [2]; 19 mm with Pseudomonas aeruginosa; 20 mm in the test on Salmonella enterica [3]; 20 mm with Staphylococcus aureus; 17 mm in the test on Bacillus subtilis [4]. Further, the growth inhibition at 200 µg/mL is 45% in the test with Candida albicans [5], 55% in the test with Aspergillus flavus, 65% in the test on Fusarium solani [6] and 55% with Nakaseomyces glabratus [7].

Take `C[C@@H](O)[C@H]1C(=O)N2C(C(=O)O)=C(SCCNC=N)C[C@H]12` [IMIPENEM ANHYDROUS]: the zone of inhibition at 1000 µg/mL in the test on Escherichia coli [1] turned out to be 30 mm; in the test on Shigella flexneri [2] it was 27 mm; with Pseudomonas aeruginosa, 26 mm; in the test on Salmonella enterica [3], 27 mm; in the test with Staphylococcus aureus, 30 mm; in the test with Bacillus subtilis [4], 28 mm.

Turning to `NS(=O)(=O)c1ccc(/N=C/c2c[nH]c3ccccc23)cc1`, the zone of inhibition at 1000 µg/mL in the test with Escherichia coli [1] was determined as 21 mm; with Shigella flexneri [2], 18 mm; in the test on Pseudomonas aeruginosa, 19 mm; in the test with Salmonella enterica [3], 20 mm; in the test on Staphylococcus aureus it was 18 mm; in the test on Bacillus subtilis [4], 20 mm. Further, the growth inhibition at 200 µg/mL with Candida albicans [5] was found to be 40%; with Aspergillus flavus, 55%; in the test on Fusarium solani [6] it was 43%; in the test with Nakaseomyces glabratus [7], 25%.

For `O=S(=O)(Nc1nccs1)c1ccc(/N=C/c2c[nH]c3ccccc23)cc1`, the zone of inhibition at 1000 µg/mL was 24 mm with Escherichia coli [1]; 23 mm in the test on Shigella flexneri [2]; 20 mm with Pseudomonas aeruginosa; 23 mm with Salmonella enterica [3]; 23 mm with Staphylococcus aureus; 24 mm with Bacillus subtilis [4]. Further, the growth inhibition at 200 µg/mL with Candida albicans [5] amounted to 40%; in the test with Aspergillus flavus it was 30%; in the test on Fusarium solani [6] it was 80%; in the test on Nakaseomyces glabratus [7], 60%. Further, the minimal inhibitory concentration (MIC) in the test with Escherichia coli [14] turned out to be 262 µM (≈ 100 µg/mL); against Shigella flexneri [8] it was 131 µM (≈ 50 µg/mL); against Salmonella enterica [9] it was 262 µM (≈ 100 µg/mL).

Turning to `Cc1cc(NS(=O)(=O)c2ccc(/N=C/c3c[nH]c4ccccc34)cc2)no1`, the zone of inhibition at 1000 µg/mL in the test with Escherichia coli [1] amounted to 22 mm; in the test with Shigella flexneri [2], 20 mm; in the test on Pseudomonas aeruginosa, 17 mm; in the test on Salmonella enterica [3], 19 mm; in the test on Staphylococcus aureus it was 19 mm; in the test with Bacillus subtilis [4], 23 mm. Also, the growth inhibition at 200 µg/mL in the test with Candida albicans [5] came to 25%; in the test with Aspergillus flavus it was 45%; in the test with Fusarium solani [6] it was 45%; with Nakaseomyces glabratus [7], 40%. For the same molecule, in the test with Bacillus subtilis [10], the MIC was found to be 263 µM (≈ 100 µg/mL).
